In ChEMBL document CHEMBL1275468, “Plasmid-mediated qnrB2 and carbapenemase gene bla(KPC-2) carried on the same plasmid in carbapenem-resistant ciprofloxacin-susceptible Enterobacter cloacae isolates” (2008):

Columns and labels:
Assay type in all cases: functional
Enterobacter cloacae [1] = experiment: Antimicrobial activity against Enterobacter cloacae isolate 656 containing PFGE genetic clone A expressing beta-lactamase KPC-2 and SHV-12 gene by Etest in presence of beta-lactamase inhibitor Tazobactam
Summary of the method: (§1)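 Clinical carbapenem-resistant, blaKPC-2-carrying E. cloacae isolates; MIC read by Etest. Clonal relatedness typed by PFGE after SpeI (20 U) digestion of genomic DNA on a CHEF-DR III system. qnr genes, and aac(6′)-Ib-cr by PCR with BtsCI digestion, detected from cell-lysate templates.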

Enterobacter cloacae [2] = experiment: Antimicrobial activity against Enterobacter cloacae isolate 649 containing PFGE genetic clone B expressing qnrB2 and beta-lactamase KPC-2 and SHV-12 gene by Etest in presence of beta-lactamase inhibitor Tazobactam; summary of the method: as §1
Enterobacter cloacae [3] = experiment: Antimicrobial activity against Enterobacter cloacae isolate 658 containing PFGE genetic clone B expressing qnrB2 and beta-lactamase KPC-2 and SHV-12 gene by Etest in presence of beta-lactamase inhibitor Tazobactam; summary of the method: as §1
Enterobacter cloacae [4] = experiment: Antimicrobial activity against Enterobacter cloacae isolate 781 containing PFGE genetic clone B expressing qnrB2 and beta-lactamase KPC-2 and SHV-12 gene by Etest in presence of beta-lactamase inhibitor Tazobactam; summary of the method: as §1
Enterobacter cloacae [5] = experiment: Antimicrobial activity against Enterobacter cloacae isolate 837 containing PFGE genetic clone B expressing qnrB2 and beta-lactamase KPC-2 and SHV-12 gene by Etest in presence of beta-lactamase inhibitor Tazobactam; summary of the method: as §1
Enterobacter cloacae [6] = experiment: Antimicrobial activity against Enterobacter cloacae isolate 4469 containing PFGE genetic clone C expressing qnrB2 and beta-lactamase KPC-2 and SHV-12 gene by Etest in presence of beta-lactamase inhibitor Tazobactam
Escherichia coli [7] = experiment: Antimicrobial activity against Escherichia coli T-622 harboring expressing qnrB2 and beta-lactamase KPC-2 and SHV-12 gene by Etest in presence of beta-lactamase inhibitor Tazobactam
Escherichia coli [8] = experiment: Antimicrobial activity against Escherichia coli T-625 harboring expressing qnrB2 and beta-lactamase KPC-2 and SHV-12 gene by Etest in presence of beta-lactamase inhibitor Tazobactam
Escherichia coli [9] = experiment: Antimicrobial activity against Escherichia coli T-781 harboring expressing qnrB2 and beta-lactamase KPC-2 and SHV-12 gene by Etest in presence of beta-lactamase inhibitor Tazobactam
Escherichia coli [10] = experiment: Antimicrobial activity against Escherichia coli GeneHogs by Etest in presence of beta-lactamase inhibitor Tazobactam
Summary of the method: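 Recipient is E. coli GeneHogs (recA1), electroporated with plasmid DNA from clinical isolates. Transformants were selected on LB agar with 100 μg/ml ampicillin and PCR-screened for blaKPC, blaSHV and qnr genes. MIC read by Etest.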

Enterobacter cloacae [11] = experiment: Antimicrobial activity against Enterobacter cloacae isolate 1 containing PFGE genetic clone A expressing qnrB2 and beta-lactamase KPC-2 and SHV-12 gene by Etest
Enterobacter cloacae [12] = experiment: Antimicrobial activity against Enterobacter cloacae isolate 18 containing PFGE genetic clone A expressing qnrB2 and beta-lactamase KPC-2 and SHV-12 gene by Etest
Enterobacter cloacae [13] = experiment: Antimicrobial activity against Enterobacter cloacae isolate 140 containing PFGE genetic clone A expressing beta-lactamase KPC-2 and SHV-12 gene by Etest
Enterobacter cloacae [14] = experiment: Antimicrobial activity against Enterobacter cloacae isolate 151 containing PFGE genetic clone A expressing qnrB2 and beta-lactamase KPC-2 gene by Etest
Enterobacter cloacae [15] = experiment: Antimicrobial activity against Enterobacter cloacae isolate 185 containing PFGE genetic clone A expressing qnrB2 aac(6')-Ib-cr and beta-lactamase KPC-2 and SHV-12 gene by Etest
Enterobacter cloacae [16] = experiment: Antimicrobial activity against Enterobacter cloacae isolate 293 containing PFGE genetic clone A expressing qnrB2 and beta-lactamase KPC-2 and SHV-12 gene by Etest
Enterobacter cloacae [17] = experiment: Antimicrobial activity against Enterobacter cloacae isolate 533 containing PFGE genetic clone A expressing qnrB2 and beta-lactamase KPC-2 and SHV-12 gene by Etest
Enterobacter cloacae [18] = experiment: Antimicrobial activity against Enterobacter cloacae isolate 622 containing PFGE genetic clone A expressing qnrB2 and beta-lactamase KPC-2 and SHV-12 gene by Etest
Enterobacter cloacae [19] = experiment: Antimicrobial activity against Enterobacter cloacae isolate 625 containing PFGE genetic clone A expressing qnrB2 and beta-lactamase KPC-2 and SHV-12 gene by Etest
Enterobacter cloacae [20] = experiment: Antimicrobial activity against Enterobacter cloacae isolate 656 containing PFGE genetic clone A expressing beta-lactamase KPC-2 and SHV-12 gene by Etest
Enterobacter cloacae [21] = experiment: Antimicrobial activity against Enterobacter cloacae isolate 649 containing PFGE genetic clone B expressing qnrB2 and beta-lactamase KPC-2 and SHV-12 gene by Etest
Enterobacter cloacae [22] = experiment: Antimicrobial activity against Enterobacter cloacae isolate 658 containing PFGE genetic clone B expressing qnrB2 and beta-lactamase KPC-2 and SHV-12 gene by Etest
Enterobacter cloacae [23] = experiment: Antimicrobial activity against Enterobacter cloacae isolate 781 containing PFGE genetic clone B expressing qnrB2 and beta-lactamase KPC-2 and SHV-12 gene by Etest
Enterobacter cloacae [24] = experiment: Antimicrobial activity against Enterobacter cloacae isolate 837 containing PFGE genetic clone B expressing qnrB2 and beta-lactamase KPC-2 and SHV-12 gene by Etest
Enterobacter cloacae [25] = experiment: Antimicrobial activity against Enterobacter cloacae isolate 4469 containing PFGE genetic clone C expressing qnrB2 and beta-lactamase KPC-2 and SHV-12 gene by Etest
Escherichia coli [26] = experiment: Antimicrobial activity against Escherichia coli T-622 harboring expressing qnrB2 and beta-lactamase KPC-2 and SHV-12 gene by Etest
Summary of the method: (§2)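 MIC read by Etest. Strains are E. coli GeneHogs (recA1) transformants. Plasmid DNA from clinical E. cloacae isolates was introduced by electroporation. Transformants were selected on LB agar with 100 μg/ml ampicillin, then PCR-screened for blaKPC, blaSHV and qnr genes.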

Escherichia coli [27] = experiment: Antimicrobial activity against Escherichia coli T-625 harboring expressing qnrB2 and beta-lactamase KPC-2 and SHV-12 gene by Etest; summary of the method: as §2
Escherichia coli [28] = experiment: Antimicrobial activity against Escherichia coli T-781 harboring expressing qnrB2 and beta-lactamase KPC-2 and SHV-12 gene by Etest; summary of the method: as §2
Escherichia coli [29] = experiment: Antimicrobial activity against Escherichia coli GeneHogs by Etest
Summary of the method: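 MIC read by Etest on the plasmid-free electroporation recipient, E. coli GeneHogs (recA1 mutant).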

Enterobacter cloacae [30] = experiment: Antimicrobial activity against Enterobacter cloacae isolate 1 containing PFGE genetic clone A expressing qnrB2 and beta-lactamase KPC-2 and SHV-12 gene by Etest in presence of beta-lactamase inhibitor Tazobactam; summary of the method: as §1
Enterobacter cloacae [31] = experiment: Antimicrobial activity against Enterobacter cloacae isolate 18 containing PFGE genetic clone A expressing qnrB2 and beta-lactamase KPC-2 and SHV-12 gene by Etest in presence of beta-lactamase inhibitor Tazobactam; summary of the method: as §1
Enterobacter cloacae [32] = experiment: Antimicrobial activity against Enterobacter cloacae isolate 140 containing PFGE genetic clone A expressing beta-lactamase KPC-2 and SHV-12 gene by Etest in presence of beta-lactamase inhibitor Tazobactam; summary of the method: as §1
Enterobacter cloacae [33] = experiment: Antimicrobial activity against Enterobacter cloacae isolate 151 containing PFGE genetic clone A expressing qnrB2 and beta-lactamase KPC-2 gene by Etest in presence of beta-lactamase inhibitor Tazobactam; summary of the method: as §1
Enterobacter cloacae [34] = experiment: Antimicrobial activity against Enterobacter cloacae isolate 185 containing PFGE genetic clone A expressing qnrB2 aac(6')-Ib-cr and beta-lactamase KPC-2 and SHV-12 gene by Etest in presence of beta-lactamase inhibitor Tazobactam; summary of the method: as §1
Enterobacter cloacae [35] = experiment: Antimicrobial activity against Enterobacter cloacae isolate 293 containing PFGE genetic clone A expressing qnrB2 and beta-lactamase KPC-2 and SHV-12 gene by Etest in presence of beta-lactamase inhibitor Tazobactam; summary of the method: as §1
Enterobacter cloacae [36] = experiment: Antimicrobial activity against Enterobacter cloacae isolate 533 containing PFGE genetic clone A expressing qnrB2 and beta-lactamase KPC-2 and SHV-12 gene by Etest in presence of beta-lactamase inhibitor Tazobactam; summary of the method: as §1
Enterobacter cloacae [37] = experiment: Antimicrobial activity against Enterobacter cloacae isolate 622 containing PFGE genetic clone A expressing qnrB2 and beta-lactamase KPC-2 and SHV-12 gene by Etest in presence of beta-lactamase inhibitor Tazobactam; summary of the method: as §1
Enterobacter cloacae [38] = experiment: Antimicrobial activity against Enterobacter cloacae isolate 625 containing PFGE genetic clone A expressing qnrB2 and beta-lactamase KPC-2 and SHV-12 gene by Etest in presence of beta-lactamase inhibitor Tazobactam; summary of the method: as §1

## CCN1CCN(C(=O)N[C@@H](C(=O)N[C@@H]2C(=O)N3[C@@H]2SC(C)(C)[C@@H]3C(=O)O)c2ccccc2)C(=O)C1=O [PIPERACILLIN]
Enterobacter cloacae [1]
  MIC: ≥ 128 µg/mL
Enterobacter cloacae [2]
  MIC: ≥ 128 µg/mL
Enterobacter cloacae [3]
  MIC: ≥ 128 µg/mL
Enterobacter cloacae [4]
  MIC: ≥ 128 µg/mL
Enterobacter cloacae [5]
  MIC: ≥ 128 µg/mL
Enterobacter cloacae [6]
  MIC: 64 µg/mL
Escherichia coli [7]
  MIC: 64 µg/mL
Escherichia coli [8]
  MIC: ≥ 128 µg/mL
Escherichia coli [9]
  MIC: 64 µg/mL
Escherichia coli [10]
  MIC: ≤ 4 µg/mL
Enterobacter cloacae [11]
  MIC: ≥ 128 µg/mL
Enterobacter cloacae [12]
  MIC: ≥ 128 µg/mL
Enterobacter cloacae [13]
  MIC: ≥ 128 µg/mL
Enterobacter cloacae [14]
  MIC: ≥ 128 µg/mL
Enterobacter cloacae [15]
  MIC: ≥ 128 µg/mL
Enterobacter cloacae [16]
  MIC: ≥ 128 µg/mL
Enterobacter cloacae [17]
  MIC: ≥ 128 µg/mL
Enterobacter cloacae [18]
  MIC: ≥ 128 µg/mL
Enterobacter cloacae [19]
  MIC: ≥ 128 µg/mL
Enterobacter cloacae [20]
  MIC: ≥ 128 µg/mL
Enterobacter cloacae [21]
  MIC: ≥ 128 µg/mL
Enterobacter cloacae [22]
  MIC: ≥ 128 µg/mL
Enterobacter cloacae [23]
  MIC: ≥ 128 µg/mL
Enterobacter cloacae [24]
  MIC: ≥ 128 µg/mL
Enterobacter cloacae [25]
  MIC: ≥ 128 µg/mL
Escherichia coli [26]
  MIC: ≥ 128 µg/mL
Escherichia coli [27]
  MIC: ≥ 128 µg/mL
Escherichia coli [28]
  MIC: ≥ 128 µg/mL
Escherichia coli [29]
  MIC: ≤ 4 µg/mL
Enterobacter cloacae [30]
  MIC: ≥ 128 µg/mL
Enterobacter cloacae [31]
  MIC: ≥ 128 µg/mL
Enterobacter cloacae [32]
  MIC: ≥ 128 µg/mL
Enterobacter cloacae [33]
  MIC: ≥ 128 µg/mL
Enterobacter cloacae [34]
  MIC: ≥ 128 µg/mL
Enterobacter cloacae [35]
  MIC: ≥ 128 µg/mL
Enterobacter cloacae [36]
  MIC: ≥ 128 µg/mL
Enterobacter cloacae [37]
  MIC: ≥ 128 µg/mL
Enterobacter cloacae [38]
  MIC: ≥ 128 µg/mL
